Experimental data taken from ChEMBL document CHEMBL1145632, “Sulfamoyl benzamides as novel CB2 cannabinoid receptor ligands” (Bioorg Med Chem Lett, 2008).
The source made the active and inactive calls.

Key:
[1] = molecular target: T1, Cannabinoid receptor 1 (Homo sapiens, UniProt P21554); experiment: Displacement of [3H]CP-55940 from human cloned CB1 receptor
Outline: (§1)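 Competition binding of 0.2–0.6 nM [3H]CP55940 to membranes from cells expressing cloned human CB1 or CB2 receptors. Buffer: 50 mM Tris-HCl pH 7.0, 5.0 mM MgCl2, 1.0 mM EGTA, 1.0 mg/mL fatty-acid-free BSA. Incubation was 120 min at 30 °C for CB1 and 60 min at room temperature for CB2. Samples were filtered and counted by scintillation. Nonspecific binding was set with 10 µM WIN55212-2. Ratio is Ki CB1/Ki CB2.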

[2] = molecular target: T2, Cannabinoid receptor 2 (Homo sapiens, UniProt P34972); experiment: Displacement of [3H]CP-55940 from human cloned CB2 receptor; outline: as §1
T2 sequence (P34972 whole entry): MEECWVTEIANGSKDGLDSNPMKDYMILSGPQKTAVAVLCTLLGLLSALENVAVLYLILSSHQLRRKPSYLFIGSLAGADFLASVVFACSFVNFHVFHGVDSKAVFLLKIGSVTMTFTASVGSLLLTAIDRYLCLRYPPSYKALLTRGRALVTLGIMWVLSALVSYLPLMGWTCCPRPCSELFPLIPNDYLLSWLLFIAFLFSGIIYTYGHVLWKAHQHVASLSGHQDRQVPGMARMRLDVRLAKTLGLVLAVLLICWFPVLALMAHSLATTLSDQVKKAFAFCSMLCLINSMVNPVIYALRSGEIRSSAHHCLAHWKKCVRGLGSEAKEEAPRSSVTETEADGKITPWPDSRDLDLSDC

[3] = organism: Homo sapiens; experiment: Selectivity ratio of Ki for human cloned CB1 receptor to Ki for human cloned CB2 receptor; outline: as §1
[4] = organism: Homo sapiens; experiment: Selectivity ratio of EC50 for human cloned CB1 receptor to EC50 for human cloned CB2 receptor
[5] = molecular target: T2, Cannabinoid receptor 2; experiment: Agonist activity at human cloned CB2 receptor by [35S]GTP-gamma-S binding assay; assay type: functional
Outline: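 Stimulation of [35S]GTPγS binding used 25 µg membrane protein from cells expressing cloned human CB2. Mix: 100–150 pM [35S]GTPγS, 150 mM NaCl, 45 mM MgCl2, 3 µM GDP, 0.4 mM DTT, 1.0 mM EGTA, 1 mg/mL fatty-acid-free BSA in 50 mM Tris-HCl pH 7.0. Incubation was 6 h at room temperature, read by scintillation. Stimulation over basal (no agonist) is expressed as % of 10 µM WIN55212-2.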

[6] = molecular target: T1, Cannabinoid receptor 1; experiment: Agonist activity at human cloned CB1 receptor by [35S]GTPgammaS binding assay; assay type: functional
[7] = test system: Rattus norvegicus; experiment: Reversal of nerve injury-induced tactile allodynia in rat L5 spinal nerve ligation-induced nociception model at 3 mg/kg, ip; assay type: functional, organism-based; design: dose 3 mg/kg
Outline: (§2)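 Rats with L5 spinal nerve ligation or hindpaw incision were dosed as stated. Read-out was paw-withdrawal threshold of the left hindpaw, reported as group mean ± SEM. Groups were compared by one-way ANOVA with protected t-test against the vehicle-treated surgery group.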

[8] = test system: Rattus norvegicus; experiment: Toxicity in rat assessed as induction of catalepsy at 10 mg/kg, ip; assay type: organism-based; design: dose 10 mg/kg, route intraperitoneal; conditions: in vivo
[9] = test system: Rattus norvegicus; experiment: Antiallodynic effect in rat hind paw incision-induced nociception model at 100 mg/kg, ip; assay type: functional, organism-based; design: dose 100 mg/kg
[10] = test system: Rattus norvegicus; experiment: Toxicity in rat assessed as behavioral side effects upto 10 mg/kg, ip; assay type: organism-based; design: dose 10 mg/kg, route intraperitoneal; conditions: in vivo
[11] = test system: Rattus norvegicus; experiment: Antiallodynic effect in rat hind paw incision-induced nociception model at 30 mg/kg, ip; assay type: functional, organism-based; design: dose 30 mg/kg
[12] = test system: Rattus norvegicus; experiment: Antiallodynic effect in rat hind paw incision-induced nociception model at 10 mg/kg, ip; assay type: functional, organism-based; design: dose 10 mg/kg; outline: as §2
[13] = test system: Rattus norvegicus; experiment: Toxicity in rat assessed as induction of catalepsy at 6 mg/kg, ip; assay type: organism-based; design: dose 6 mg/kg, route intraperitoneal; conditions: in vivo
[14] = molecular target: T1, Cannabinoid receptor 1; experiment: Displacement of [3H]CP-55940 from human cloned CB1 receptor at 10 uM
[15] = test system: Rattus norvegicus; experiment: Reversal of nerve injury-induced tactile allodynia in rat L5 spinal nerve ligation-induced nociception model at 60 mg/kg, ip; assay type: functional, organism-based; design: dose 60 mg/kg; outline: as §2
[16] = test system: Rattus norvegicus; experiment: Antiallodynic effect in rat hind paw incision-induced nociception model at 3 mg/kg, sc; assay type: functional, organism-based; design: dose 3 mg/kg; outline: as §2

T1 sequence (P21554 whole entry): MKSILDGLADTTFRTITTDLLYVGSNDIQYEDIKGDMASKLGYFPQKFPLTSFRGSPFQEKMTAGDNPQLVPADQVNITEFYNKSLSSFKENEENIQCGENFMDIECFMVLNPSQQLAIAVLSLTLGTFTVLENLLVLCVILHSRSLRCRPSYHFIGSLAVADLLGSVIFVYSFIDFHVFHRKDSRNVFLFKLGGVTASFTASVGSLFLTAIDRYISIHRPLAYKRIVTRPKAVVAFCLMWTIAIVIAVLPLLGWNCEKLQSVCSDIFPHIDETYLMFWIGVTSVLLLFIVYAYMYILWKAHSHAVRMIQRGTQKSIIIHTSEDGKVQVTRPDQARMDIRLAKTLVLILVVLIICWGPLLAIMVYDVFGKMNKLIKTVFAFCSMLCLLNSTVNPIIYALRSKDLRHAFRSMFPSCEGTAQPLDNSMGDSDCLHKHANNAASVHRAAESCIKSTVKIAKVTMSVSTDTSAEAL

SMILES | Ki [1] | Ki [2] | Ratio Ki [3] | Ratio EC50 [4] | EC50 [5] | EC50 [6] | also measured
O=C(NCc1cccnc1)c1ccc(Br)c(S(=O)(=O)N2CCCCC2)c1 | 1800 nM | 320 nM | 5 | – | – | – | –
Cc1ccc(C(=O)NC(C)C23CC4CC(CC(C4)C2)C3)cc1S(=O)(=O)N1CCOCC1 (stereo not drawn) | 77 nM | 6.3 nM | 5 | 31 | 9.3 nM | 290 nM | –
CC(C)CNC(=O)c1ccc(Br)c(S(=O)(=O)N(C)Cc2ccccc2)c1 | > 1000 nM | 340 nM | > 3 | – | – | – | –
Cc1ccc(C(=O)NC2C3CC4CC(C3)CC2C4)cc1S(=O)(=O)N1CCOCC1 (stereo not drawn) | 33 nM | 5.6 nM | 15 | 23 | 12 nM | 270 nM | –
Cc1ccc(C(=O)N[C@H]2C(C)(C)[C@H]3CC[C@]2(C)C3)cc1S(=O)(=O)N1CCOCC1 | 540 nM | 48 nM | 11 | 35 | 25 nM | 880 nM | –
CC(C)(C)CNC(=O)c1ccc(Br)c(S(=O)(=O)N2CCCCC2)c1 | 1300 nM | 100 nM | 13 | – | – | – | –
Cc1ccc(C(=O)N[C@@H]2C(C)(C)[C@H]3CC[C@]2(C)C3)cc1S(=O)(=O)N1CCOCC1 | 130 nM | 3.9 nM | 31 | 120 | 4.6 nM | 550 nM | Activity [7]: Active; Activity [8]: Non-toxic; Activity [9]: inactive; Activity [10]: Non-toxic; Activity [11]: inactive; Activity [12]: Active; Activity [13]: Non-toxic
Cc1ccc(C(=O)NC(C)C(C)(C)C)cc1S(=O)(=O)N1CCOCC1 (stereo not drawn) | 1300 nM | 180 nM | 9 | 19 | 125 nM | 2400 nM | –
CC(C)(C)CNC(=O)c1ccc(Br)c(S(=O)(=O)N2CCOCC2)c1 | 1300 nM | 450 nM | 3 | – | – | – | –
Cc1ccc(C(=O)NC2C(C)CCCC2C)cc1S(=O)(=O)N1CCOCC1 (stereo not drawn) | 470 nM | 92 nM | 5 | 12 | 44 nM | 540 nM | –
CN(Cc1ccccc1)S(=O)(=O)c1cc(C(=O)N[C@@H]2C(C)(C)[C@H]3CC[C@]2(C)C3)ccc1Br | > 1000 nM | 11 nM | > 100 | – | – | – | inhibition [14]: 33%
Cc1ccc(C(=O)NC23CC4CC(CC(C4)C2)C3)cc1S(=O)(=O)N1CCOCC1 | 260 nM | 19 nM | 14 | 12 | 48 nM | 570 nM | –
CN(Cc1ccccc1)S(=O)(=O)c1cc(C(=O)NCC(C)(C)C)ccc1Br | > 1000 nM | 430 nM | > 2 | – | – | – | –
Cc1ccc(C(=O)N[C@H]2CC3CC[C@@]2(C)C3(C)C)cc1S(=O)(=O)N1CCOCC1 | 50 nM | 8.1 nM | 7 | 15 | 14 nM | 210 nM | –
Cc1ccc(C(=O)NC(C(C)(C)C)C(C)(C)C)cc1S(=O)(=O)N1CCOCC1 | 310 nM | 34 nM | 9 | 44 | 21 nM | 920 nM | –
CC(C)CNC(=O)c1ccc(Br)c(S(=O)(=O)N2CCCCC2)c1 | > 1000 nM | 410 nM | > 2 | – | – | – | –
CC1(C)[C@H]2CC[C@](C)(C2)[C@@H]1NC(=O)c1ccc(Br)c(S(=O)(=O)N2CCCCC2)c1 | 93 nM | 13 nM | 7 | 42 | 6.6 nM | 280 nM | –
CC1(C)[C@H]2CC[C@](C)(C2)[C@@H]1NC(=O)c1ccc(Br)c(S(=O)(=O)N2CCOCC2)c1 | 89 nM | 3.5 nM | 25 | 64 | 8.8 nM | 560 nM | –
CC(C)(C)CNC(=O)c1ccc(Br)c(S(=O)(=O)N2CCCC2)c1 | 2000 nM | 400 nM | 5 | – | – | – | –
NCC1(CC(=O)O)CCCCC1 | – | – | – | – | – | – | Activity [15]: Active
O=C(NCc1ccccc1)c1ccc(Br)c(S(=O)(=O)N2CCCCC2)c1 | 1100 nM | 360 nM | 3 | – | – | – | –
CC1(C)[C@H]2CC[C@](C)(C2)[C@@H]1NC(=O)c1ccc(Br)c(S(=O)(=O)N2CCCC2)c1 | 110 nM | 9.4 nM | 12 | 51 | 4.3 nM | 220 nM | –
Cc1ccc(C(=O)NCC23CC4CC(CC(C4)C2)C3)cc1S(=O)(=O)N1CCOCC1 | 91 nM | 10 nM | 9 | 8 | 25 nM | 210 nM | –
COc1cccc(CNC(=O)c2ccc(Br)c(S(=O)(=O)N3CCCCC3)c2)c1 | 1400 nM | 200 nM | 7 | – | – | – | –
CN1CC[C@]23c4c5ccc(O)c4O[C@H]2[C@@H](O)C=C[C@H]3[C@H]1C5 | – | – | – | – | – | – | Activity [16]: Active
Cc1ccc(C(=O)NCC(C)(C)C)cc1S(=O)(=O)N1CCOCC1 | > 1000 nM | 390 nM | > 3 | – | 1800 nM | > 1000 nM | –
